Assay results from ChEMBL document CHEMBL2163266, “3,3'-Disubstituted bipolar biphenyls as inhibitors of nuclear receptor coactivator binding” (Bioorg Med Chem Lett, 2012).
Calls of active or inactive are those of the source. No cut-off for these calls is given here.

Tests used:
[1] = target: T1, Estrogen receptor (Homo sapiens) (UniProt P03372); test: Antagonist activity at ERalpha in human MCF7 cells assessed as reduction in E2-induced SDF1 expression at 20 uM incubated for 2 hrs prior to E2-induction measured after 14 hrs by qPCR analysis; assay type: functional, cell-based; set-up: scale not given: the % may be the effect or the level left
T1 sequence (whole entry): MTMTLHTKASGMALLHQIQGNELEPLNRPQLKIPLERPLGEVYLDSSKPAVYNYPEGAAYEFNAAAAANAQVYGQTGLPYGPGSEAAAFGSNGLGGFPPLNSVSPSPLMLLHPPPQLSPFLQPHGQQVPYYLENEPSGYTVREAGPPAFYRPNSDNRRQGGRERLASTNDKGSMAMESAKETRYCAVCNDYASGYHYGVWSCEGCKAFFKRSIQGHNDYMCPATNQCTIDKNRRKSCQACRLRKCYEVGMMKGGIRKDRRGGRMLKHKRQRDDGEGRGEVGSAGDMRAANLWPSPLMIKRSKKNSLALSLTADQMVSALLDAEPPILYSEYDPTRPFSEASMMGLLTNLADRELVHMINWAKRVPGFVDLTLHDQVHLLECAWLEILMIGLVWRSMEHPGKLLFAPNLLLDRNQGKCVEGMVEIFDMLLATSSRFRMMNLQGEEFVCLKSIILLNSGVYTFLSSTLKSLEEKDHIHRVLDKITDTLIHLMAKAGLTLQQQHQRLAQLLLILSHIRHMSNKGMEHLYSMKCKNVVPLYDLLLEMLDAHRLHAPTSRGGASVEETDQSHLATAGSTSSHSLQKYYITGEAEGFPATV
Method in brief: (§1)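 MCF-7 (ER+) cells pretreated 2 h with 20 µM compound, then exposed to vehicle or estradiol for 14 h before target gene expression was measured.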

[2] = target: T1, Estrogen receptor (Homo sapiens); test: Activity at ERalpha in human MCF7 cells assessed as increase in E2-induced PR expression at 20 uM incubated for 2 hrs prior to E2-induction measured after 14 hrs by qPCR analysis; assay type: cell-based; method in brief: as §1
[3] = system: MCF7; test: Effect on E2-induced IDH3A expression in human MCF7 cells at 20 uM incubated for 2 hrs measured after 14 hrs by qPCR analysis; assay type: functional, cell-based; method in brief: as §1
[4] = target: T1, Estrogen receptor (Homo sapiens); test: Antagonist activity at ERalpha co-activator binding domain in human Hec1 cells assessed as inhibition of co-activator binding by reporter gene assay; assay type: cell-based
[5] = target: T1, Estrogen receptor (Homo sapiens); test: Binding affinity to ERalpha co-activator binding domain by TR-FRET assay
[6] = system: MCF7; test: Effect on IDH3A expression in human MCF7 cells at 20 uM incubated for 2 hrs measured after 14 hrs by qPCR analysis relative to E2; assay type: functional, cell-based; method in brief: as §1
[7] = target: T1, Estrogen receptor (Homo sapiens); test: Activity at ERalpha in human MCF7 cells assessed as increase in E2-induced PS2 expression at 20 uM incubated for 2 hrs prior to E2-induction measured after 14 hrs by qPCR analysis; assay type: cell-based; method in brief: as §1
[8] = target: T1, Estrogen receptor (Homo sapiens); test: Agonist activity at ERalpha in human MCF7 cells assessed as increase in PS2 expression at 20 uM incubated for 2 hrs measured after 14 hrs by qPCR analysis relative to E2; assay type: functional, cell-based; method in brief: as §1
[9] = target: T1, Estrogen receptor (Homo sapiens); test: Agonist activity at ERalpha in human MCF7 cells assessed as increase in SDF1 expression at 20 uM incubated for 2 hrs measured after 14 hrs by qPCR analysis relative to E2; assay type: functional, cell-based; method in brief: as §1
[10] = target: T1, Estrogen receptor (Homo sapiens); test: Agonist activity at ERalpha in human MCF7 cells assessed as increase in PR expression at 20 uM incubated for 2 hrs measured after 14 hrs by qPCR analysis relative to E2; assay type: functional, cell-based; method in brief: as §1
[11] = target: T1, Estrogen receptor (Homo sapiens); test: Antagonist activity at ERalpha co-activator binding domain expressed in human HepG2 cells assessed as inhibition of E2-induced […] LXXLL2 binding measured as decrease in […] activity after 40 hrs by luciferase reporter gene assay; assay type: cell-based; set-up: concentration or dose not given beside the values
Method in brief: (§2)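 HepG2 cells co-transfected with VP16-ERα, pM-GRIP1-LXXLL2, the 5xGal4-Luc3 reporter and a pCMV-β-gal normalization control. Serial twofold dilutions given with or without 1 nM estradiol, 40 h, then reporter read. Scored as >50% increase or decrease in reporter activity within concentration bands (<20, 20–50, >50 µM); <20% change scored 0.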

[12] = target: T1, Estrogen receptor (Homo sapiens); test: Antagonist activity at ERalpha in human MCF7 cells assessed as reduction in E2-induced PS2 expression at 20 uM incubated for 2 hrs prior to E2-induction measured after 14 hrs by qPCR analysis; assay type: functional, cell-based; set-up: scale not given: the % may be the effect or the level left; method in brief: as §1
[13] = target: T1, Estrogen receptor (Homo sapiens); test: Antagonist activity at ERalpha in human MCF7 cells assessed as reduction in E2-induced PR expression at 20 uM incubated for 2 hrs prior to E2-induction measured after 14 hrs by qPCR analysis; assay type: functional, cell-based; set-up: scale not given: the % may be the effect or the level left; method in brief: as §1
[14] = target: T1, Estrogen receptor (Homo sapiens); test: Antagonist activity at ERalpha co-activator binding domain expressed in human HepG2 cells assessed as inhibition of E2-induced […] LXXLL2 binding measured as decrease in […] activity at 20 to 50 uM after 40 hrs by luciferase reporter gene assay; assay type: cell-based; method in brief: as §2
[15] = system: CV-1; test: Cytotoxicity against african green monkey CV1 cells at >50 uM; assay type: cell-based; details: chlorocebus aethiops
[16] = system: HepG2; test: Cytotoxicity against human HepG2 cells expressing ERalpha co-activator binding domain at >50 uM; assay type: cell-based
[17] = target: T1, Estrogen receptor (Homo sapiens); test: Agonist activity at ERalpha co-activator binding domain expressed in human HepG2 cells assessed as […] LXXLL2 binding measured as […] activity at <20 uM; assay type: cell-based; method in brief: as §2

## CN(C)CCOc1ccc(-c2ccc(OCC(=O)O)c(C(C)(C)C)c2)cc1C(C)(C)C
[1]
  Activity: > 20%
[2]
  Activity: > 20%
[3]
  Activity: inactive
[4]
  inhibition: Active
[5]
  Activity: Active
[6]
  Activity: inactive
[7]
  Activity: > 20%
[8]
  Activity: > 20%
[9]
  Activity: > 20%
[10]
  Activity: > 20%

## CCOC(=O)COc1ccc(-c2ccc(OCCN(C)C)c(C(C)C)c2)cc1C(C)C
[11]
  Activity: < 20%

## CN(C)CCOc1ccc(-c2ccc(OCC(=O)O)c(Cc3ccccc3)c2)cc1Cc1ccccc1
[1]
  Activity: > 20%
[12]
  Activity: inactive
[3]
  Activity: inactive
[4]
  inhibition: Active
[5]
  Activity: Active
[13]
  Activity: > 20%
[6]
  Activity: inactive
[14]
  inhibition: > 50%
[8]
  Activity: inactive
[9]
  Activity: inactive
[10]
  Activity: inactive

## CCOC(=O)COc1ccc(-c2ccc(O)c(C(C)CC)c2)cc1C(C)CC (stereo unspecified)
[15]
  Activity: Toxic
[14]
  inhibition: > 50%

## CCOC(=O)COc1ccc(-c2ccc(OCCN(C)C)c(C(C)CC)c2)cc1C(C)CC (stereo unspecified)
[16]
  Activity: Toxic
[15]
  Activity: Toxic
[17]
  Activity: > 50%

## CCOC(=O)COc1ccc(-c2ccc(OCCN(C)C)c(C(C)(C)C)c2)cc1C(C)(C)C
[15]
  Activity: Toxic
[11]
  Activity: < 20%

## CCOC(=O)COc1ccc(-c2ccc(OCCN(C)C)c(Cc3ccccc3)c2)cc1Cc1ccccc1
[15]
  Activity: Toxic

## CCOC(=O)COc1ccc(-c2ccc(O)c(C(C)C)c2)cc1C(C)C
[15]
  Activity: Toxic
[14]
  inhibition: > 50%

## CCOC(=O)COc1ccc(-c2ccc(O)cc2)cc1
[11]
  Activity: < 20%
[17]
  Activity: > 50%

## CCOC(=O)COc1ccc(-c2ccc(O)c(Cc3ccccc3)c2)cc1Cc1ccccc1
[11]
  Activity: < 20%

## CC(C)c1cc(-c2ccc(OCC(=O)O)c(C(C)C)c2)ccc1OCCN(C)C
[1]
  Activity: > 20%
[12]
  Activity: inactive
[3]
  Activity: inactive
[4]
  inhibition: Active
[5]
  Activity: Active
[13]
  Activity: > 20%
[6]
  Activity: inactive
[11]
  Activity: < 20%
[8]
  Activity: inactive
[9]
  Activity: inactive
[10]
  Activity: inactive

## CN(C)CCOc1ccc(-c2ccc(OCC(=O)O)cc2)cc1
[1]
  Activity: > 20%
[12]
  Activity: inactive
[3]
  Activity: inactive
[4]
  inhibition: Active
[5]
  Activity: Active
[13]
  Activity: > 20%
[6]
  Activity: inactive
[11]
  Activity: < 20%
[8]
  Activity: > 20%
[9]
  Activity: > 20%
[10]
  Activity: > 20%

## CCOC(=O)COc1ccc(-c2ccc(O)c(C(C)(C)C)c2)cc1C(C)(C)C
[11]
  Activity: < 20%
[17]
  Activity: > 50%

## CCOC(=O)COc1ccc(-c2ccc(OCCN(C)C)cc2)cc1
[11]
  Activity: < 20%
[17]
  Activity: > 50%

## CCC(C)c1cc(-c2ccc(OCC(=O)O)c(C(C)CC)c2)ccc1OCCN(C)C (stereo unspecified)
[1]
  Activity: > 20%
[12]
  Activity: > 20%
[3]
  Activity: inactive
[4]
  inhibition: Active
[5]
  Activity: Active
[13]
  Activity: > 20%
[6]
  Activity: inactive
[8]
  Activity: inactive
[9]
  Activity: inactive
[10]
  Activity: inactive
